# Assay results: the EternaBench riboswitch data
# Tested on: MS2 coat protein
# Assay: apparent Kd, MS2 coat protein; higher = weaker binding; RNA-MaP array; FMN 200 µM where present
# In short: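 The apparent Kd is the median of filtered binding-curve fits, one per cluster, to green signal normalised to red-channel RNA signal and control-cluster median Fmax. The clusters were on Illumina sequencing chips, and stalled E. coli RNA polymerase had transcribed the designs on them. Titration used SNAP-549-labelled MS2 coat protein from 0.7 or 1.5 nM, doubling to 3 µM, without and then with constant ligand, in 100 mM Tris-HCl pH 7.5, 80 mM KCl, 4 mM MgCl2, BSA, DTT, yeast tRNA and Tween-20.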
# [1] = designed as: ON switch for flavin mononucleotide, no ligand
# [2] = ligand present: flavin mononucleotide, designed as: ON switch for flavin mononucleotide
# [3] = designed as: OFF switch for flavin mononucleotide, no ligand
# [4] = ligand present: flavin mononucleotide, designed as: OFF switch for flavin mononucleotide
sequence,measurement,setting,value
UGGUACUAGGGAGGAUAUGGGAAGAUACAUGAGGAUCACCCAUGUUUAAGAAUGCCGAGACGCAACUAGAAGGCCCUAGUACCU,apparent Kd,[1],354 nM
same,apparent Kd,[2],20.9 nM
CAAAACAUCUCCGUGUUUGUCGAACAUGAGGAUCACCCAUGUAGAAGGCAUCGCGCGACGCGGGAUGAGGAUAUACGCUGGAUG,apparent Kd,[3],6.18 nM
same,apparent Kd,[4],15.3 nM
UGCACCAACGAGAAGGCACAGAUCCAGCUCUUGACAUGAGGAUCACCCAUGUGAGGAUAUCGUAGGUGCGAUUUGGGACAAUCU,apparent Kd,[3],11 nM
same,apparent Kd,[4],91.8 nM
AAAAAGUGAGGAUAUACGGUGUGGAGUAGACACAACCAGACGUAGAAGGCACAUGAGGAUCACCCAUGUCCAAA,apparent Kd,[3],24.1 nM
same,apparent Kd,[4],21.4 nM
GCUAGUAUUGCAGGAUAUUGUGAAUAAUUAUUUCAAGAAGGGCAUUACAUGAGGAUCACCCAUGUCAUCCUUUUGAAUACUAGC,apparent Kd,[3],5.67 nM
same,apparent Kd,[4],7.63 nM
AGAAUGGGCGAGAAGGGAGUACAUGAGGAUCACCCAUGUGGUUCAUGGUGCUCAGGAUAUCGAUAGACCAAGGAGAGCCUUUGG,apparent Kd,[3],21.9 nM
same,apparent Kd,[4],185 nM
CUGUGACGGUGCGCAAGUGGACGUAGAAGGCUCACAUGAGGAUCACCCAUGUGGGCCUGCGAGUGAGAGGAUAUACGUUCGUGC,apparent Kd,[3],5.28 nM
same,apparent Kd,[4],5.56 nM
GCGCGCUAAGGAUAUACAUGAGGAUCACCCAUGUUGCUCUGAUGAGCGGGUGUAAGCUGUAGAAGGUAGAGCAA,apparent Kd,[3],61.9 nM
same,apparent Kd,[4],123 nM
CUGUGACGGUGCGCAUGUGGACGGAGAAGGCAGACAUGAGGAUCACCCAUGUGAGCCUGCUAUUCUGAGGAUAUCCGUUCGCAC,apparent Kd,[3],31.8 nM
same,apparent Kd,[4],192 nM
UGGUGAAGUGUAGGAUAUGGAGGUGGGUUUUGGCCAGAAGGACAUGAGGAUCACCCAUGUGGUAGAGGGUUGGUGGUGGCUCGU,apparent Kd,[3],23.9 nM
same,apparent Kd,[4],21.4 nM
AAUAUGAGCUGGAAUAACCUAGAAACAUGAGGAUCACCCAUGUAGGAUAUCAGCACGAUAAGUGCUGAGAAGGACAACCAGCUC,apparent Kd,[3],14.3 nM
same,apparent Kd,[4],15.2 nM
AACCGCGACCGGCCUGGCACGCCGAGAAGGGUACGUGACCUGCUUUACAUGAGGAUCACCCAUGUACAGGAUAUCGGAUAGCCG,apparent Kd,[4],7.28 nM
GGAUGAUUAAUAGGAUAUUAUUUGUAAAAUGGUUAAGAAGGAUUAAUGAUUUAAACGACCAGAUACAUGAGGAUCACCCAUGUA,apparent Kd,[1],24.4 nM
same,apparent Kd,[2],21.9 nM
GCGUUAUUGUAGAAGGUACAUGAAUAUAUUUAAUACCUCAAGUAACAUGAGGAUCACCCAUGUAGUAAGGAUAUACAUAUACGC,apparent Kd,[1],69.4 nM
same,apparent Kd,[2],52.4 nM
AGAUUCAUGGCCCGUUCGGGCUCACAUGAGGAUCACCCAUGUGAGGAUAUGAUGUACCUGAUUCAUCAGAAGGCGCAUGCGAAA,apparent Kd,[3],7.69 nM
same,apparent Kd,[4],20.8 nM
UACAUCAAUGAAGGAUAUCGAUAUCCAACAUGAGGAUCACCCAUGUUGAGGAUCACCCAUGUAAAUGAGAAGGUUAACAUAACU,apparent Kd,[1],94.9 nM
same,apparent Kd,[2],83.3 nM
GUCAGCUCGCGAGGAUAUACAACACUGCUUCGGCAGUGUAUUAAGAUCACAUGAGGAUCACCCAUGUAGAAGGCACGAGCUGAU,apparent Kd,[3],10.4 nM
same,apparent Kd,[4],145 nM
AAAUAGAAUGAGGAUAUCGUAUUAUAUUUAGUACGAGAAGGCAUUACAUGAGGAUCACCCAUGUUUUGUUGGGA,apparent Kd,[3],21.8 nM
same,apparent Kd,[4],57.9 nM
AGCGAGGUAGGAUAUACAUGAGGAUCACCCAUGUGCUUGCAUGGCGUGGAACAUCGUAGUAGAAGGGCCGCGCC,apparent Kd,[3],20.4 nM
same,apparent Kd,[4],40.2 nM
GUAGCAUACCGAGGAUAUUCAUACCGGAAACGGACAUGAGGAUCACCCAUGUGGCGAAAGCCUUAGGAGAAGGCGGAAUGCUAC,apparent Kd,[1],16.4 nM
same,apparent Kd,[2],12.3 nM
GUGUACAGAGGAUAUACAUGAGCAUGGAAACAUGCAUCUUCACAUGAGGAUCACCCAUGUAGAAGGCUGUACAC,apparent Kd,[3],227 nM
same,apparent Kd,[4],75 nM
UUCGAGCCAAGGCUCGCGAGUACACAGGAUAUGGAAAGUCACAUGAGGAUCACCCAUGUCCAAAACCAGAAGGGUGAGACUAAG,apparent Kd,[2],70.4 nM
UGUCGGAGCAGAGGAUAUACAUGAGGAUCACCCAUGUAAUAAAGUGAAGCCUGGAAACAGGCAAUGUAGAAGGUUGCUCCGACA,apparent Kd,[3],7.2 nM
same,apparent Kd,[4],31.5 nM
ACAUGAGGAUCACCCAUGUAGAAUGAAGAAGGUAGAUACUUGAGGAUCACCCAUGUACAUGGGACUAAGGAUAUUCUAAUAAUU,apparent Kd,[1],144 nM
same,apparent Kd,[2],105 nM
AAAAAGUCAGGAUAUGCGAAGGCGUCUGAUAGACGAGGCUAGCAGAAGGGACAUGAGGAUCACCCAUGUAAAGA,apparent Kd,[3],27.2 nM
same,apparent Kd,[4],55.1 nM
AAGAGCGAUUCUCCCUUCCUACAUGAGGAUCACCCAUGUACGAGAAGGCGCCGUGGAUACCACGGUGAGGAUAUCGUGCGUUAC,apparent Kd,[3],4.55 nM
same,apparent Kd,[4],5.13 nM
ACUAGAUGAGGAUAUGCAUAUUUUCGUGUUCUUCUAGGUUAACAUGAGGAUCACCCAUGUAGAAGGCGUCUAUG,apparent Kd,[3],21.1 nM
same,apparent Kd,[4],47.6 nM
CGCACGAGGCAAGGAUAUGCUGACAUGAGGAUCACCCAUGUGAGCAUGGGUCUGGUACGGGAUCAGCAGAAGGUGCACCGAGGU,apparent Kd,[3],18.5 nM
same,apparent Kd,[4],18.8 nM
UCUACAUAAAUUCAUCAAUACAGAAAGGAUAUGAAAUACAUGAGGAUCACCCAUGUUCAUGGGAAUUAGAAGGUUCAAUUAGCC,apparent Kd,[3],133 nM
same,apparent Kd,[4],84.6 nM
GCUCUGGCAUGAGGAUAUGGUCAGCUUUGCUGACCAGAAGGCAUGUCAAUAGACAUGAGGAUCACCCAUGUAGUUAACAGAGCA,apparent Kd,[1],538 nM
same,apparent Kd,[2],37.3 nM
AUCGUGCAGCUUUGCUGUACGCGUACAUGAGGAUCACCCAUGUAGGAUAUGGUAGGCAAAGCUUACUAGAAGGAUAUAGUGAUC,apparent Kd,[3],61.9 nM
same,apparent Kd,[4],54 nM
AAUGUUUUCAUAGGAUAUUGACUUUUAUUUAUUCAAGAAGGAUGAUAACAUGAGGAUCACCCAUGUUAAAAUGGAUUAACUAGU,apparent Kd,[3],16.1 nM
same,apparent Kd,[4],26.6 nM
UUGGACGUCGUAGGAUAUGUAGUAUAUUCCUACAUGAGGAUCACCCAUGUUGACAUGGAAGAAGGACAGAAGGACGAUGUCCAU,apparent Kd,[1],6.54 nM
same,apparent Kd,[2],5.01 nM
AUAAGUCGAGGAUAUACAAAAUGCUAGCGAAAGCUAGCAUAACAUGAGGAUCACCCAUGUAGAAGGCGACAAUA,apparent Kd,[3],24.5 nM
same,apparent Kd,[4],26.1 nM
AAAAAACAUGAGGAUCACCCAUGUCUUCGGACGUGAGGAUAUGUACAGACUUCGGUCUGUACAGAAGGCAUGUCAA,apparent Kd,[1],212 nM
same,apparent Kd,[2],25.9 nM
UUGUUACAUGAGGAUCACCCAUGUGAGGAUAUGUGUAUCCCUAAAAAAGUGUGGGACCACAGAAGGUACUUGGA,apparent Kd,[3],54.6 nM
same,apparent Kd,[4],68.1 nM
UGAUCGAGAGAUCUUAGAUUCUGGUAGGAUAUACAUAUUGUAAUAUAGACAUGAGGAUCACCCAUGUAGAAGGACUAGAGUCUA,apparent Kd,[3],6.6 nM
same,apparent Kd,[4],11.5 nM
CCACGUCACAUUUACAUGAGGAUCACCCAUGUCGAAAGACAUGAGGAUAUGCAUCCUAAUUGGAUGCAGAAGGCAUGGACGUGG,apparent Kd,[1],276 nM
same,apparent Kd,[2],274 nM
CUCCUCGAAGGAUAUACUGUGGAUCAUAAGUCAGGGAGGUUACAUGAGGAUCACCCAUGUAGAAGGUCGAGGUG,apparent Kd,[3],67.2 nM
same,apparent Kd,[4],428 nM
GGUCCUCUGGUGAGGAUAUCUACCCAGGCAGCUGGAGAGAAGGCACAUGAGGAUCACCCAUGUAGCAGAAAACC,apparent Kd,[3],9.98 nM
same,apparent Kd,[4],17 nM
UCAUGUUAGCAGGAUAUGCUAUUUAUUUUUUAUGCAGAAGGGCUUACAUGAGGAUCACCCAUGUGUUAGGUUUU,apparent Kd,[3],41.8 nM
same,apparent Kd,[4],21.1 nM
ACAUGCAAGUAGAAGGUCGGAUAUUUUGAUAACGAAGGAUAUACAGAAUCAUAUCCACAUGAUAACAUGAGGAUCACCCAUGUA,apparent Kd,[3],15.2 nM
same,apparent Kd,[4],15 nM
UGCCGUAGAGGAUAUACAUUGAAUUAGAUUCAUGUAAAACUACAUGAGGAUCACCCAUGUAGAAGGCUAUGGCU,apparent Kd,[3],16.6 nM
same,apparent Kd,[4],24.5 nM
UUGUUCCAUGUAGGAUAUGCAUAUUCUUAUUAUGCAGAAGGACAUGAGGAUCACCCAUGUAUGUUAUUAUUAUAUGUUACAUGU,apparent Kd,[3],72.3 nM
same,apparent Kd,[4],392 nM
AGAAACUACGAGAAGGACAUGUGGUCCAAAAGAAACAUGAGGAUCACCCAUGUAGGAUAUCGUAGUUUCAGGAUCGUGAGAUCA,apparent Kd,[3],280 nM
same,apparent Kd,[4],56.8 nM
GGAUUACAUGAGGAUCACCCAUGUGAGGAUAUCGAUGUCCUCAAUGAAGUGCGGGACUCGAGAAGGCACUUGGA,apparent Kd,[3],78.5 nM
same,apparent Kd,[4],108 nM
AAUUUGGAGGGAGGAUAUACAUGAGGAUCACCCAUGUAGCCUAACACGGCUCUCAAUUUCCAAGUGUAGAAGGCCCAACGUGUU,apparent Kd,[3],13.6 nM
same,apparent Kd,[4],48.8 nM
CGCAAACAUGAGGAUCACCCAUGUCAUUGUGGUCAAGGAUAUGGGUUCCUAAAUGGAACACCAGAAGGUGAAAAGA,apparent Kd,[1],164 nM
same,apparent Kd,[2],33.5 nM
UUCAGCUCGUGAGGAUAUACAUGUGCUGGAAACAGCACUAAAGAUUUCACAUGAGGAUCACCCAUGUAGAAGGCACGAGCUGAG,apparent Kd,[3],16.2 nM
same,apparent Kd,[4],39.4 nM
GUGAUACAUGAGGAUCACCCAUGUCACCUCACACGAGGAUAUCUGUGCAGUACUCAGUACGGAGAAGGCGUGGAAA,apparent Kd,[1],96.7 nM
same,apparent Kd,[2],26.4 nM
UGUCGGAGCAGAGGAUAUUACAUGAGGAUCACCCAUGUAGGUACCAAUAGCUGGAAACAGCAAUGUAAGAAGGCUGCUCCGACA,apparent Kd,[3],280 nM
same,apparent Kd,[4],408 nM
UUAGGACAUGAGGAUCACCCAUGUGAGGAUAUGCUGCAGGGAGGUCCCAGCAAUAUUCGUAGAAGGCAUAAGGG,apparent Kd,[3],221 nM
same,apparent Kd,[4],177 nM
GGAUCGAAUGUCAGGAUAUGCUGGUCCUUGGAUCAGCAGAAGGGACAUGAGGAUCACCCAUGUGACGACGGUCC,apparent Kd,[3],64.7 nM
same,apparent Kd,[4],503 nM
UGUCGGAGCAGAGGAUAUUACAUGAGGAUCACCCAUGUAUGAACCAAUAGCUGGAAACAGCAAUGUAAGAAGGCUGCACCGACA,apparent Kd,[3],12.6 nM
same,apparent Kd,[4],178 nM
AGUAAGAUGCAGAAGGUGUUAGCUAGAGCUACGACAUGAGGAUCACCCAUGUACUAGAAACAGUACAAGGAUAUGCAUCUUACA,apparent Kd,[1],18.1 nM
same,apparent Kd,[2],6.28 nM
